{"data": "Experimental data collected from several papers", "CDK7 with cyclin H": "Cyclin-dependent kinase 7, with cyclin H (CDK7, Homo sapiens, UniProt P50613)", "ACSL4": "Long-chain-fatty-acid--CoA ligase 4 (ACSL4, Homo sapiens, UniProt O60488)", "HDAC6": "Protein deacetylase HDAC6 (HDAC6, Homo sapiens, UniProt Q9UBN7)", "SLCO2B1": "Solute carrier organic anion transporter family member 2B1 (SLCO2B1, Homo sapiens, UniProt O94956)", "note": "Lines come from different studies, so protocols differ."}
{"SMILES": "CNS(=O)(=O)c1ccc(Nc2ncc(C(F)(F)F)c(N3CCC(C)(O)CC3)n2)c(C)c1", "target": "CDK7 with cyclin H", "effect on": "enzyme activity", "mode": "inhibitor", "technique": "radiometric", "IC50 [nM]": 1970}
{"SMILES": "COC(=O)/C=C/c1ccc(OCCN(C)C(=O)c2ccccc2)cc1", "target": "ACSL4", "effect on": "enzyme activity", "mode": "inhibitor", "IC50 [nM]": 380}
{"SMILES": "O=C(CNc1cccc2c1C(=O)N(C1CCC(=O)NC1=O)C2=O)NCCCCCCN1CCc2c(c3ccccc3n2Cc2ccc(C(=O)NO)cc2)C1 (stereo not shown)", "target": "HDAC6", "effect on": "enzyme activity", "mode": "inhibitor", "technique": "fluorescence", "IC50 [nM]": 40}
{"SMILES": "CCc1oc2cc(F)ccc2c1C(=O)c1cc(Br)c(O)c(Br)c1", "target": "SLCO2B1", "effect on": "transporter uptake", "mode": "inhibitor", "technique": "radiometric", "IC50 [nM]": 749}
{"SMILES": "CN(C)C(=O)c1cc2cnc(Nc3ccc(-c4ccc5c(=O)cc(N6CCOCC6)oc5c4)cc3)nc2n1C1CCCC1", "target": "CDK7 with cyclin H", "effect on": "enzyme activity", "mode": "inhibitor", "IC50 [nM]": "> 10000"}
{"SMILES": "CN(CCOc1cccc(CC2SC(=O)NC2=O)c1)c1ccccc1 (stereo not shown)", "target": "ACSL4", "effect on": "enzyme activity", "mode": "inhibitor", "IC50 [nM]": 10100}
{"SMILES": "O=C1CCC(c2ccc(OCC(=O)OCCCCc3cn(CCCCCCN4CCc5c(c6ccccc6n5Cc5ccc(C(=O)NO)cc5)C4)nn3)cc2)C(=O)N1 (stereo not shown)", "target": "HDAC6", "effect on": "enzyme activity", "mode": "inhibitor", "technique": "fluorescence", "IC50 [nM]": 49}
{"SMILES": "COC(=O)/C=C/c1ccc(OCCN(C)C(=O)c2ccc(C3(C(F)(F)F)N=N3)cc2)cc1", "target": "ACSL4", "effect on": "enzyme activity", "mode": "inhibitor", "IC50 [nM]": 24400}
{"SMILES": "O=C(NO)c1ccc(Cn2cnc3c(Nc4ccc(F)c(Cl)c4)ncnc32)cc1", "target": "HDAC6", "effect on": "enzyme activity", "mode": "inhibitor", "technique": "fluorescence", "IC50 [nM]": 6.17}
{"SMILES": "COc1ccc(N(Cc2csc(-c3ccccc3)n2)C(=O)CCCCCC(=O)NO)cc1", "target": "HDAC6", "effect on": "enzyme activity", "mode": "inhibitor", "IC50 [nM]": 2.7}
{"SMILES": "COC(=O)CCc1ccc(OCCN(C)c2ccccc2)cc1", "target": "ACSL4", "effect on": "enzyme activity", "mode": "inhibitor", "IC50 [nM]": 8500}
{"SMILES": "Cc1cc(O)c(-c2ccc([C@@H](C)CN(C)C)cc2)c2c1[nH]c(=O)c1sccc12", "target": "CDK7 with cyclin H", "effect on": "enzyme activity", "mode": "inhibitor", "IC50 [nM]": "> 1000"}
{"SMILES": "COc1ccc(N(Cc2csc(-c3ccc(C)cc3)n2)C(=O)CCCCCC(=O)NO)cc1", "target": "HDAC6", "effect on": "enzyme activity", "mode": "inhibitor", "IC50 [nM]": 2.5}
{"SMILES": "O=C(NO)c1ccc(Cn2cnc3c(Nc4cccc([N+](=O)[O-])c4)ncnc32)cc1", "target": "HDAC6", "effect on": "enzyme activity", "mode": "inhibitor", "technique": "fluorescence", "IC50 [nM]": "< 2"}
{"SMILES": "CN(CCCOc1ccc(CC2SC(=O)NC2=O)cc1)c1ccccc1 (stereo not shown)", "target": "ACSL4", "effect on": "enzyme activity", "mode": "inhibitor", "IC50 [nM]": 600}
{"SMILES": "CNS(=O)(=O)c1ccc(Nc2ncc(C(F)(F)F)c(N3CCCC(C)(O)C3)n2)c(C)c1 (stereo not shown)", "target": "CDK7 with cyclin H", "effect on": "enzyme activity", "mode": "inhibitor", "technique": "radiometric", "IC50 [nM]": 2510}
{"SMILES": "COCCN1CCN(Cc2ccc(-c3n[nH]c4c3C(=O)c3c(NC(=O)NN5CCOCC5)cccc3-4)cc2)CC1", "target": "Protein kinase 6 (Plasmodium falciparum, UniProt Q8IDW1)", "effect on": "enzyme activity", "mode": "inhibitor", "technique": "radiometric", "IC50 [nM]": 832}
{"SMILES": "CNS(=O)(=O)c1ccc(Nc2ncc(C(F)(F)F)c([C@H]3CC[C@@](C)(O)CC3)n2)c(C)c1", "target": "CDK7 with cyclin H", "effect on": "enzyme activity", "mode": "inhibitor", "technique": "radiometric", "IC50 [nM]": 7260}
{"SMILES": "CN(CCOc1ccc(CC2SC(=O)NC2=O)cc1)c1ccccc1 (stereo not shown)", "target": "ACSL4", "effect on": "enzyme activity", "mode": "inhibitor", "IC50 [nM]": 400}
{"SMILES": "O=C(NO)c1ccc(CN2CCN(c3cccc4cc(S(=O)(=O)c5cccc(F)c5)cnc34)CC2)c(F)c1", "target": "HDAC6", "effect on": "enzyme activity", "mode": "inhibitor", "technique": "fluorescence", "IC50 [nM]": 540}
{"SMILES": "CN1CCC(CNc2ccc3ncc(-c4cccc(OC(F)(F)F)c4)n3n2)CC1", "target": "5-hydroxytryptamine receptor 1B (HTR1B, Homo sapiens, UniProt P28222)", "effect on": "cAMP", "mode": "agonist", "IC50 [nM]": 95}
{"SMILES": "CN1C(=O)SC(Cc2ccc(OCCN(C)c3ccccn3)cc2)C1=O (stereo not shown)", "target": "ACSL4", "effect on": "enzyme activity", "mode": "inhibitor", "IC50 [nM]": 4500}
{"SMILES": "CCc1oc2cc(F)c(F)cc2c1C(=O)c1cc(Br)c(O)c(Br)c1", "target": "SLCO2B1", "effect on": "transporter uptake", "mode": "inhibitor", "technique": "radiometric", "IC50 [nM]": 135}
{"SMILES": "CCc1ccc(C(=O)COc2ccc(CC3SC(=O)NC3=O)cc2)nc1 (stereo not shown)", "target": "ACSL4", "effect on": "enzyme activity", "mode": "inhibitor", "IC50 [nM]": 6000}
{"SMILES": "O=C1CCC(N2C(=O)c3cccc(NCC(=O)OCCCCc4cn(CCCCCCN5CCc6c(c7ccccc7n6Cc6ccc(C(=O)NO)cc6)C5)nn4)c3C2=O)C(=O)N1 (stereo not shown)", "target": "HDAC6", "effect on": "enzyme activity", "mode": "inhibitor", "technique": "fluorescence", "IC50 [nM]": 47}
